# Experimental data as given in ChEMBL document CHEMBL1255250, “Microbicidal properties and cytocidal selectivity of rhesus macaque theta defensins” (Antimicrob Agents Chemother, 2008).
# The source made the active and inactive calls. The calls are words filed in the database; no cut-off is given here. Where a SMILES comes first, the peptide text is derived from it. Bridges are numbered along the chain shown (N, C = ends).
# Tests used:
# [1] = tested on: Staphylococcus aureus; experiment: Microbicidal activity against Staphylococcus aureus 502a in presence of 0.8 mM Magnesium ions; assay type: functional, organism-based
# [2] = tested on: Escherichia coli; experiment: Microbicidal activity against Escherichia coli ML35 in presence of 0.8 mM Magnesium ions; assay type: functional, organism-based
# In short: (§1)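 Log-phase E. coli ML35 or C. albicans was incubated with increasing peptide concentrations in 10 mM PIPES, pH 7.4. The buffer contained 1.2 mM CaCl2 and 0.8 mM MgCl2, or no added divalent salts. Incubation was 2 h at 37°C, and survivors were counted as colonies.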
# [3] = tested on: Escherichia coli; experiment: Microbicidal activity against Escherichia coli ML35 in presence of 1.2 mM Calcium ions; assay type: functional, organism-based; in short: as §1
# [4] = tested on: Candida albicans; experiment: Microbicidal activity against Candida albicans 16820; assay type: functional
# In short: (§2)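 Log-phase organisms (1–2 × 10^6 CFU/ml) were exposed to serially diluted peptide (0.05–10.0 μg/ml final) in 10 mM PIPES, pH 7.4, with 5 mM glucose for 2 h at 37°C. Aliquots were serially diluted 1:10 to 1:10^6 in Trypticase soy or Sabouraud broth and grown 24–48 h at 37°C. MMC was the lowest concentration giving 99.9% viability loss in at least two experiments.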
# [5] = tested on: Escherichia coli; experiment: Microbicidal activity against Escherichia coli ML35 at <=8 ug/ml in presence of 10% heat-inactivated human serum; assay type: functional, organism-based
# In short: (§3)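 Human serum was heat-inactivated at 55°C for 30 min and clarified by centrifugation. E. coli was then exposed to a dose series of peptide in 10 mM PIPES, pH 7.4, with 10% of this serum. Killing was counted as colonies and expressed relative to incubations without serum.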
# [6] = tested on: Staphylococcus aureus; experiment: Microbicidal activity against Staphylococcus aureus 502a using 10 mM sodium phosphate buffer in presence of 154 mM NaCl; assay type: functional, organism-based
# In short: (§4)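 Log-phase S. aureus was exposed to increasing peptide concentrations for 2 h at 37°C. Buffer was 10 mM PIPES, Tris-HCl or sodium phosphate, pH 7.4, with or without 154 mM NaCl. Killing was read by colony counting.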
# [7] = tested on: Staphylococcus aureus; experiment: Microbicidal activity against Staphylococcus aureus 502a; assay type: functional; in short: as §2
# [8] = tested on: Staphylococcus aureus; experiment: Microbicidal activity against Staphylococcus aureus 502a at 5 ug/ml in presence of <= 80 mM NaCl; assay type: functional, organism-based
# In short: (§5)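 S. aureus in log phase was incubated with 5 μg/ml peptide in 10 mM PIPES, pH 7.4, containing increasing NaCl for 2 h at 37°C. Killing was determined by colony counting and expressed as a percentage of killing in buffer alone.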
# [9] = Toxicity in human Erythrocyte assessed as hemolysis at 100 ug/ml in presence of 10% serum; assay type: cell-based
# In short: (§6)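 Erythrocytes from EDTA-anticoagulated human donor blood were washed in PBS or PiBS containing 4 mM EDTA, then resuspended without EDTA at 2% (vol/vol). Cells were incubated with peptide (0.3–100 μg/ml final) for 1 h at 37°C, with or without 10% autologous serum. Supernatant A405 was expressed relative to 1% Nonidet P-40 lysis.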
# [10] = tested on: Staphylococcus aureus; experiment: Microbicidal activity against Staphylococcus aureus 502a using 10 mM PIPES buffer in presence of 154 mM NaCl; assay type: functional, organism-based; in short: as §4
# [11] = tested on: Candida albicans; experiment: Microbicidal activity against Candida albicans 16820 in presence of 1.2 mM Calcium ions; assay type: functional, organism-based; in short: as §1
# [12] = tested on: Staphylococcus aureus; experiment: Microbicidal activity against Staphylococcus aureus 502a using 10 mM Tris-HCl buffer in presence of 154 mM NaCl; assay type: functional, organism-based; in short: as §4
# [13] = tested on: Candida albicans; experiment: Microbicidal activity against Candida albicans 16820 using PIPES buffer in presence of NaCl; assay type: functional, organism-based
# In short: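 Log-phase C. albicans was incubated with peptide in 10 mM PIPES, pH 7.4, supplemented with NaCl, for 2 h at 37°C. Survivors were plated on Sabouraud dextrose agar and counted after 18–24 h at 37°C.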
# [14] = Selectivity index, ratio of MMC for Staphylococcus aureus 502a to hemolytic activity for human erythrocytes
# [15] = biological target: Beta-galactosidase (Escherichia coli) (UniProt Q8VNN2); experiment: Inhibition of Escherichia coli ML35 Beta-galactosidase assessed as inhibition of o-nitrophenyl-beta-d-galactopyranoside hydrolysis at 4 ug/ml
# Sequence of Beta-galactosidase (Escherichia coli) (Q8VNN2 whole entry, looked up): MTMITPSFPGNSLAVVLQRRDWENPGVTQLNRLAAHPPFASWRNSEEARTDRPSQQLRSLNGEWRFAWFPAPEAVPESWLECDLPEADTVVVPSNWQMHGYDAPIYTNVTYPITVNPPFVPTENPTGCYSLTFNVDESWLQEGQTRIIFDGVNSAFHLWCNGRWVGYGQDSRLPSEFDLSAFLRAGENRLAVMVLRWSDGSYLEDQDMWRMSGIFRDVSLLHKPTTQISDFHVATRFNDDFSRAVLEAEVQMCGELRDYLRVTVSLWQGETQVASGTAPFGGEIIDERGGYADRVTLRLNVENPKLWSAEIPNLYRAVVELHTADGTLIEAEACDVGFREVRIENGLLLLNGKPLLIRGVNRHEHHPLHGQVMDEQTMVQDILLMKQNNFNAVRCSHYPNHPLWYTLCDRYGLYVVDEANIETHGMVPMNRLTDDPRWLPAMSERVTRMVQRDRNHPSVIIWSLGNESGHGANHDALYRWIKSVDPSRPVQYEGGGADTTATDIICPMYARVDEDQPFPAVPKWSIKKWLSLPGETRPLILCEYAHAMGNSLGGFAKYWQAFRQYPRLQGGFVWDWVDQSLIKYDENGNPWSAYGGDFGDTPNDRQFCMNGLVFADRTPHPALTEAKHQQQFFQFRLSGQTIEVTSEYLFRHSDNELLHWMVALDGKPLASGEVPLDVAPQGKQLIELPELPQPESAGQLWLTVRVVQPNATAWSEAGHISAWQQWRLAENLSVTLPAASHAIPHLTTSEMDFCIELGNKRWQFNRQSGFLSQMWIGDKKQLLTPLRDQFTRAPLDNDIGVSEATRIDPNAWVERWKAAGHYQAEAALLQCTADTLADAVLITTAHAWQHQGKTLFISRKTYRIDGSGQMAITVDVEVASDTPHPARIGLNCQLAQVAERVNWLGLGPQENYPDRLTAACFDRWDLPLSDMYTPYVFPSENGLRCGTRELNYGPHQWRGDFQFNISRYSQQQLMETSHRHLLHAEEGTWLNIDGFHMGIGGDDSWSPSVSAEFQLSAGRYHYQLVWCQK
# [16] = tested on: Escherichia coli; experiment: Microbicidal activity against Escherichia coli ML35 at 16 ug/ml in presence of 10% heat-inactivated human serum; assay type: functional, organism-based; in short: as §3
# [17] = tested on: Escherichia coli; experiment: Microbicidal activity against Escherichia coli ML35; assay type: functional; in short: as §2
# [18] = tested on: Escherichia coli; experiment: Microbicidal activity against Escherichia coli ML35 assessed as induction of cytoplasmic membrane permeabilization at 1 ug/ml; assay type: functional, organism-based
# In short: (§7)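 Log-phase E. coli ML35 (1–2 × 10^6 CFU/ml) was incubated with peptide (0–8 μg/ml final) in 10 mM PIPES, pH 7.4, containing 3 mM ONPG. ONPG hydrolysis was followed at 405 nm for 60 min. The rate was taken as the highest kinetic slope and corrected for peptide inhibition of β-galactosidase measured cell-free.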
# [19] = Inhibition of beta-galactosidase in cell-free system assessed as inhibition of o-nitrophenyl-beta-d-galactopyranoside hydrolysis
# [20] = tested on: Staphylococcus aureus; experiment: Microbicidal activity against Staphylococcus aureus 502a at >= 2 ug/ml in presence of 10% human serum; assay type: functional, organism-based
# In short: (§8)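 S. aureus was incubated with a dose series of peptide in 10 mM PIPES, pH 7.4, containing 10% normal human serum. Bacterial killing was determined by colony counting and expressed as a percentage of killing in incubations lacking serum.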
# [21] = tested on: Candida albicans; experiment: Microbicidal activity against Candida albicans 16820 in presence of 0.8 mM Magnesium ions; assay type: functional, organism-based; in short: as §1
# [22] = tested on: Staphylococcus aureus; experiment: Microbicidal activity against Staphylococcus aureus 502a at 5 ug/ml in presence of 160 mM NaCl; assay type: functional, organism-based; in short: as §5
# [23] = tested on: Candida albicans; experiment: Microbicidal activity against Candida albicans 16820 assessed as log reduction in microbial count at 10 ug/ml using PIPES buffer
# [24] = tested on: Staphylococcus aureus; experiment: Microbicidal activity against Staphylococcus aureus 502a in presence of 1.2 mM Calcium ions; assay type: functional, organism-based
# [25] = Toxicity in human Erythrocyte assessed as concentration required to achieve 3% hemolysis; assay type: cell-based
# [26] = Toxicity in human Erythrocyte assessed as hemolysis at 100 ug/ml; assay type: cell-based; in short: as §6
# [27] = biological target: Beta-galactosidase (Escherichia coli) (UniProt Q8VNN2); experiment: Inhibition of Escherichia coli ML35 beta-galactosidase assessed as inhibition of o-nitrophenyl-beta-d-galactopyranoside hydrolysis at 1 ug/ml after 60 mins; in short: as §7
# [28] = tested on: Staphylococcus aureus; experiment: Microbicidal activity against Staphylococcus aureus 502a at 0.5 to 2 ug/ml in presence of 10% human serum; assay type: functional, organism-based; in short: as §8
SMILES,Activity [1],Activity [2],Activity [3],Activity [5],Activity [6],Activity [8],Activity [10],Activity [11],Activity [12],Activity [13],inhibition [15],Activity [16],Activity [18],inhibition [19],Activity [20],Activity [21],Activity [22],Activity [24],also measured
"CC(C)C[C@@H]1NC(=O)[C@@H]2CSSC[C@H](NC(=O)[C@H](CCCNC(=N)N)NC(=O)[C@@H]3CSSC[C@H](NC1=O)C(=O)N[C@@H](CCCNC(=N)N)C(=O)N[C@@H](CCCNC(=N)N)C(=O)NCC(=O)N[C@@H](C(C)C)C(=O)N3)C(=O)N[C@@H](CC(C)C)C(=O)N[C@H]1CSSC[C@H](NC(=O)[C@H](C(C)C)NC(=O)CNC(=O)[C@H](CCCNC(=N)N)NC(=O)[C@H](CCCNC(=N)N)NC1=O)C(=O)N[C@@H](CCCNC(=N)N)C(=O)N2 (cyclo(CLCRRGVCRCLCRRGVCR); disulfide 1-10, 3-8, 12-17)",Active,Active,Active,inactive,Active,Active,Active,inactive,Active,inactive,36%,Active,Active,Dose-dependent effect,Active,inactive,inactive,Active,MMC [4]: 1 µg/mL; MMC [7]: 1 µg/mL; Activity [9]: Non-toxic; Selectivity Index [14]: 6.2; MMC [17]: 2 µg/mL; FC [23]: >3; Activity [25]: 6.2 µg/mL; Activity [26]: Non-toxic; inhibition [27]: Active
CC[C@H](C)[C@@H]1NC(=O)[C@@H]2CSSC[C@H](NC(=O)[C@H](CCCNC(=N)N)NC(=O)[C@@H]3CSSC[C@H](NC1=O)C(=O)N[C@@H]([C@H](C)O)C(=O)N[C@@H](CCCNC(=N)N)C(=O)NCC(=O)N[C@H](Cc1ccccc1)C(=O)N3)C(=O)N[C@@H](CC(C)C)C(=O)N[C@@H]1CSSC[C@@H](NC(=O)[C@H](C(C)C)NC(=O)CNC(=O)[C@H](CCCNC(=N)N)NC(=O)[C@H](CCCNC(=N)N)NC1=O)C(=O)N[C@@H](CCCNC(=N)N)C(=O)N2,Active,Active,Active,inactive,Active,Active,Active,inactive,Active,inactive,36%,Active,Active,Dose-dependent effect,Active,inactive,inactive,Active,Activity [28]: inactive
